Measured values from PubChem BioAssay.
Results filed as inconclusive are left out.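 How the source made its calls, unless noted: active means viability increase at or above a cutoff of the median across tested compounds plus 3 SD (cut at about 8.5% in these data, passing the limit was not always enough); inconclusive means some gains above the cutoff, reason not given; inactive means the rest.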

What was measured:
[1] = S. cerevisiae growth inhibition in permissive medium (OD615), pilot counter-assay for S. cerevisiae lifespan shortening project, permissive growth control (AID 705;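 active means growth inhibition above 25% in both replicates, a cutoff set 3 SD above the mean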); conditions: OD615, 24 h, at 10 µM, hits give high values
Summary of the method: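 System: Engineered DeaD yeast | Buffer or medium: SC raffinose/galactose permissive medium | Doses: 10 µM single dose, 0.25% DMSO | Times: 24 h exposure, 30 °C | Measured by: OD615 turbidity read | Read-out: Yeast growth inhibition indicated by reduced 24 h OD615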

[2] = S. cerevisiae growth inhibition in restrictive medium, OD615, pilot screen, restrictive growth control, yeast lifespan reduction project (AID 706;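 active means growth inhibition above a set limit, 3 SD over mean compound inhibition, in both replicates, cut at about 43% in these data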;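 further: modified DeaD lifespan yeast strain shifted to restrictive glucose medium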); conditions: OD615, 48 h, at 10 µM, hits give high values
Summary of the method: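 Assay system: engineered S. cerevisiae DeaD strain; Buffer or medium: CSMM-D glucose medium; Dosing: 10 µM compound, 0.25% DMSO; Times: cell pre-growth 4 h, compound exposure 48 h, 30 °C; Detection: absorbance (optical density) measured at 615 nm.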

[3] = doxorubicin toxicity protection in MRP-1 cells – H69AR cells, CellTiter-Glo, duplicate, MRP-1 activator project, pilot screen (AID 807); conditions: H69AR viability with doxorubicin, CellTiter-Glo luminescence; at 10 µM; hits give high values;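 further: compound pretreatment 18-22 h then 72 h combined with doxorubicin; 0% = doxorubicin alone and 100% = vehicle without doxorubicin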
[4] = viability of HCT116 without oncogenic beta-catenin – human colon tumor cells, pilot screen (AID 823;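 active means cell viability at or below a set limit in both duplicate runs, the limit being the all-compound median minus 4 SD, cut at about 23% in these data, passing the limit was not always enough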;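 further: 0% = wells killed by 20 µM Hyamine and 100% = untreated DMSO cell wells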); conditions: HCT116 beta-catenin knockout viability, CellTiter-Glo, 60 h; at 10 µM; hits give low values
[5] = viability of PTEN-null HCT116 cells – cell-based, HCT116 clonal line, CellTiter-Glo, pilot screen (AID 824;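 active means viability at or below 27.92% in each of two runs, the all-compound median minus 4 SD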;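 further: 0% = 20 µM Hyamine control and 100% = vehicle cell control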); conditions: HCT116 PTEN-deleted viability, 60 h, at 10 µM, hits give low values
[6] = RAM pathway blockade in budding yeast – dse1pr::URA3 reporter, 5-FOA selection, pilot screen (AID 869;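 active means inhibition over a set limit, the all-compound mean plus 3 SD, in both replicate runs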;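 further: 0% = DMSO wells with no growth and 100% = 10 µM 1-NA-PP1 with full growth; RAM network block rescues cells from 5-FOA so hits raise OD615 growth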); conditions: S. cerevisiae dse1pr::URA3 5-FOA growth, OD615, 2 d; at 10 µM; hits give high values; strain carries analog-sensitive mutant Cbk1 kinase
[7] = RAM signaling pathway blockade in yeast – S. cerevisiae, Pdr1DBD-CYC8 efflux-inhibited sensitized strain, primary screen (AID 1298;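 active means RAM network inhibition above 8.4% in each of two replicates, 3 SD over the compound average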;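 further: 0% = DMSO untreated cells without growth and 100% = 10 µM 1-NA-PP1 full growth; higher means more yeast growth rescued from 5-FOA killing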); conditions: S. cerevisiae cbk1-as DSE1-URA3 strain, 5-FOA growth OD615, 2 d; at 50 µM; hits give high values

O=C(CSc1nnnn1-c1cccc2c1CCCC2)N1CCOCC1
inactive: growth inhibition [1] -3.82% | growth inhibition [2] -27.1% | viability increase [3] -3.02% | viability [4] 95.4% | viability [5] 94.5% | inhibition [6] 0.68% | RAM network inhibition [7] 2.95%

CCc1ccc(C2N(c3ccc(OC)cc3)C(=O)C3CCCN32)cc1 (stereo unspecified)
inactive: growth inhibition [1] 2.83% | growth inhibition [2] -2.37% | viability increase [3] -1.6% | viability [4] 95.3% | viability [5] 101% | inhibition [6] 0.83% | RAM network inhibition [7] 0.23%

O=C1CC(c2ccco2)CC(O)=C1C=NCC1CCNCC1 (stereo unspecified)
inactive: growth inhibition [1] -17.1% | growth inhibition [2] -5.49% | viability increase [3] 1.85% | viability [4] 102% | viability [5] 101% | inhibition [6] 0.37% | RAM network inhibition [7] 3.8%

COc1cc(NC(=O)c2cc3ccccc3o2)c(OC)cc1Cl
inactive: growth inhibition [1] -7.12% | growth inhibition [2] -6.08% | viability increase [3] -4.12% | viability [4] 80.7% | viability [5] 73.6% | inhibition [6] 3.16% | RAM network inhibition [7] 9.24%

O=C(CCCCCN1C(=O)C2C3C=CC(C3)C2C1=O)Nc1nccs1 (stereo unspecified)
inactive: growth inhibition [1] -3.44% | growth inhibition [2] -2.41% | viability increase [3] -1.31% | viability [4] 100% | viability [5] 91.5% | inhibition [6] 0.215% | RAM network inhibition [7] 4.28%

CCOC(=O)C1CCCN(C(=O)c2cn(CC)c3ccc(S(=O)(=O)N(C)C)cc3c2=O)C1 (stereo unspecified)
inactive: growth inhibition [1] -5.92% | growth inhibition [2] -15.5% | viability increase [3] -0.67% | viability [4] 108% | viability [5] 102% | inhibition [6] 0.85% | RAM network inhibition [7] 0.1%

O=C(C1CC(c2ccc(F)cc2)=NO1)N1CCN(Cc2ccccc2)CC1 (stereo unspecified)
inactive: growth inhibition [1] -0.77% | growth inhibition [2] -2.39% | viability increase [3] -1.28% | viability [4] 96.2% | viability [5] 101% | inhibition [6] 1.8% | RAM network inhibition [7] 2.3%

CCCSc1nc2c(cnn2-c2ccc(F)cc2)c(=O)[nH]1
inactive: growth inhibition [1] -5.3% | growth inhibition [2] -3.29% | viability increase [3] -2.46% | viability [4] 95% | viability [5] 94.7% | inhibition [6] 0.82% | RAM network inhibition [7] 2.71%

O=C(Cn1ncc2c(=O)oc3ccccc3c21)N1CCCN(Cc2ccccc2F)C1
inactive: growth inhibition [1] -3.74% | growth inhibition [2] 2.98% | viability increase [3] -3.74% | viability [4] 101% | viability [5] 94.1% | inhibition [6] 1.55% | RAM network inhibition [7] 1.79%

CCC1(C)OC(=O)N2CCc3c(C)[nH]c4c(C)ccc(c34)C21C (stereo unspecified)
inactive: growth inhibition [1] -14.7% | growth inhibition [2] -17.8% | viability increase [3] -1.6% | viability [4] 95.9% | viability [5] 91.3% | inhibition [6] 2.15% | RAM network inhibition [7] 1.06%

COc1ccc(C2OC(=O)CC2C(=O)N2CCN(c3cc(Cl)ccc3C)CC2)cc1OC (stereo unspecified)
inactive: growth inhibition [1] -0.42% | growth inhibition [2] 4.67% | viability increase [3] -2.26% | viability [4] 96.8% | viability [5] 95.5% | inhibition [6] 0.44% | RAM network inhibition [7] 2.7%

COc1ccc(S(=O)(=O)Cc2ccc(C(=O)N3CCN(C4CCCCC4)CC3)o2)cc1
inactive: growth inhibition [1] 8.67% | growth inhibition [2] 7.12% | viability increase [3] -2.58% | viability [4] 78.9% | viability [5] 90% | inhibition [6] 0.75% | RAM network inhibition [7] -1.9%

O=C(CN1CCN(Cc2ccccc2F)C1=O)NCCN1CCOCC1
inactive: growth inhibition [1] -2.78% | growth inhibition [2] 5.44% | viability increase [3] -0.58% | viability [4] 109% | viability [5] 99.5% | inhibition [6] 1.27% | RAM network inhibition [7] 1.5%

COc1ccc(Cn2nnc3c(=O)[nH]c(C4CCCN(C(=O)c5ccccc5)C4)nc32)cc1 (stereo unspecified)
inactive: growth inhibition [1] -8.47% | growth inhibition [2] -8.09% | viability increase [3] -1.66% | viability [4] 108% | viability [5] 99.9% | inhibition [6] -0.35% | RAM network inhibition [7] 3.06%

COc1ccccc1OCCC(=O)OCC(=O)NC(=O)NC(C)(C)C
inactive: growth inhibition [1] -2.01% | growth inhibition [2] -17.1% | viability increase [3] -1.52% | viability [4] 85.7% | viability [5] 84.3% | inhibition [6] 2.56% | RAM network inhibition [7] 0.79%

COc1ccc(C2c3sc(=O)[nH]c3SC3C(=O)N(c4ccccc4)C(=O)C32)cc1 (stereo unspecified)
inactive: growth inhibition [1] -6.11% | growth inhibition [2] 12.6% | viability increase [3] 0.68% | viability [4] 99.9% | viability [5] 99.3% | inhibition [6] 2.98% | RAM network inhibition [7] 5.53%

Cc1noc(C(=O)Nc2c(C)n(C)n(-c3ccccc3)c2=O)c1Cl
inactive: growth inhibition [1] -13.3% | growth inhibition [2] -16.6% | viability increase [3] -2.04% | viability [4] 95% | viability [5] 98.7% | inhibition [6] 1.79% | RAM network inhibition [7] 0.38%

CCn1ccc(C(=O)Nc2ccc(Cl)cn2)n1
inactive: growth inhibition [1] -9.65% | growth inhibition [2] 11.6% | viability increase [3] -1.34% | viability [4] 93.6% | viability [5] 93.9% | inhibition [6] 1.48% | RAM network inhibition [7] 3.03%
